Measured values: ChEMBL document CHEMBL5058577, “EUbOPEN Chemogenomics Library 2 (Multiplex)” (2022)

System: Fibroblast
Experiment: Multiplex assay against human fibroblast
Format: toxicity, cell-based
How it was run: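 Tubulin, mitochondrial-mass and membrane-permeability phenotypes are per cents of healthy-nucleus cells. Cells were gated by CellPathfinder machine learning into Hoechst high-intensity objects or normal cells, normal cells into healthy, pyknosed or fragmented nuclei, and pyknosed cells into mitotic or apoptotic. Before that, live cells stained at seeding with Hoechst33342, BioTracker Green Microtubule Cytoskeleton Dye, MitoTracker Red and Annexin V Alexa Fluor 680 were imaged on a CQ1 microscope at 37°C and 5% CO2 after compound addition.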

[1] = 12 h, 1 µM, compound concentration 1 uM, replicate 1
[2] = 12 h, 1 µM, compound concentration 1 uM, replicate 2
[3] = 12 h, 10 µM, compound concentration 10 uM, replicate 1
[4] = 12 h, 10 µM, compound concentration 10 uM, replicate 2
[5] = 24 h, 1 µM, compound concentration 1 uM, replicate 1
[6] = 24 h, 1 µM, compound concentration 1 uM, replicate 2
[7] = 24 h, 10 µM, compound concentration 10 uM, replicate 1
[8] = 24 h, 10 µM, compound concentration 10 uM, replicate 2
[9] = 48 h, 1 µM, compound concentration 1 uM, replicate 1
[10] = 48 h, 1 µM, compound concentration 1 uM, replicate 2
[11] = 48 h, 10 µM, compound concentration 10 uM, replicate 1
[12] = 48 h, 10 µM, compound concentration 10 uM, replicate 2

O=C1COc2nccc(-c3ccccc3F)c2CN1Cc1cc(C(F)(F)F)cc(C(F)(F)F)c1
Population Apoptotic (%) [1]: 38%
Population Fragmented Nuclei (%) [1]: 12%
Population Healthy Nuclei (%) [1]: 74%
Population Hoechst High Intensity Objects (%) [1]: 2%
Population Membrane Permeable-Phenotype (%) [1]: 1%
Population Mitochondria Different-Phenotype (%) [1]: 7%
Population Mitotic Cells (%) [1]: 61%
Population Normal (%) [1]: 97%
Population Pyknosed Nuclei (%) [1]: 13%
Population Tubulin-Different-Phenotype (%) [1]: 27%
Total Cell Count [1]: 195
Population Apoptotic (%) [2]: 29%
Population Fragmented Nuclei (%) [2]: 17%
Population Healthy Nuclei (%) [2]: 62%
Population Hoechst High Intensity Objects (%) [2]: 0%
Population Mitochondria Different-Phenotype (%) [2]: 5%
Population Mitotic Cells (%) [2]: 70%
Population Normal (%) [2]: 99%
Population Pyknosed Nuclei (%) [2]: 20%
Population Tubulin-Different-Phenotype (%) [2]: 32%
Total Cell Count [2]: 135
Population Apoptotic (%) [3]: 54%
Population Fragmented Nuclei (%) [3]: 15%
Population Healthy Nuclei (%) [3]: 69%
Population Hoechst High Intensity Objects (%) [3]: 5%
Population Membrane Permeable-Phenotype (%) [3]: 0%
Population Mitochondria Different-Phenotype (%) [3]: 10%
Population Mitotic Cells (%) [3]: 45%
Population Normal (%) [3]: 94%
Population Pyknosed Nuclei (%) [3]: 14%
Population Tubulin-Different-Phenotype (%) [3]: 66%
Total Cell Count [3]: 161
Population Apoptotic (%) [4]: 37%
Population Fragmented Nuclei (%) [4]: 24%
Population Healthy Nuclei (%) [4]: 51%
Population Hoechst High Intensity Objects (%) [4]: 8%
Population Membrane Permeable-Phenotype (%) [4]: 4%
Population Mitochondria Different-Phenotype (%) [4]: 12%
Population Mitotic Cells (%) [4]: 62%
Population Normal (%) [4]: 91%
Population Pyknosed Nuclei (%) [4]: 23%
Population Tubulin-Different-Phenotype (%) [4]: 50%
Total Cell Count [4]: 132
Population Apoptotic (%) [5]: 53%
Population Fragmented Nuclei (%) [5]: 11%
Population Healthy Nuclei (%) [5]: 74%
Population Hoechst High Intensity Objects (%) [5]: 3%
Population Membrane Permeable-Phenotype (%) [5]: 0%
Population Mitochondria Different-Phenotype (%) [5]: 6%
Population Mitotic Cells (%) [5]: 46%
Population Normal (%) [5]: 96%
Population Pyknosed Nuclei (%) [5]: 14%
Population Tubulin-Different-Phenotype (%) [5]: 23%
Total Cell Count [5]: 203
Population Apoptotic (%) [6]: 34%
Population Fragmented Nuclei (%) [6]: 20%
Population Healthy Nuclei (%) [6]: 58%
Population Hoechst High Intensity Objects (%) [6]: 2%
Population Membrane Permeable-Phenotype (%) [6]: 2%
Population Mitochondria Different-Phenotype (%) [6]: 3%
Population Mitotic Cells (%) [6]: 65%
Population Normal (%) [6]: 97%
Population Pyknosed Nuclei (%) [6]: 20%
Population Tubulin-Different-Phenotype (%) [6]: 39%
Total Cell Count [6]: 142
Population Apoptotic (%) [7]: 66%
Population Fragmented Nuclei (%) [7]: 18%
Population Healthy Nuclei (%) [7]: 71%
Population Hoechst High Intensity Objects (%) [7]: 3%
Population Membrane Permeable-Phenotype (%) [7]: 0%
Population Mitochondria Different-Phenotype (%) [7]: 11%
Population Mitotic Cells (%) [7]: 33%
Population Normal (%) [7]: 96%
Population Pyknosed Nuclei (%) [7]: 9%
Population Tubulin-Different-Phenotype (%) [7]: 57%
Total Cell Count [7]: 162
Population Apoptotic (%) [8]: 55%
Population Fragmented Nuclei (%) [8]: 26%
Population Healthy Nuclei (%) [8]: 56%
Population Hoechst High Intensity Objects (%) [8]: 6%
Population Membrane Permeable-Phenotype (%) [8]: 7%
Population Mitochondria Different-Phenotype (%) [8]: 5%
Population Mitotic Cells (%) [8]: 45%
Population Normal (%) [8]: 93%
Population Pyknosed Nuclei (%) [8]: 16%
Population Tubulin-Different-Phenotype (%) [8]: 61%
Total Cell Count [8]: 129
Population Apoptotic (%) [9]: 75%
Population Fragmented Nuclei (%) [9]: 16%
Population Healthy Nuclei (%) [9]: 75%
Population Hoechst High Intensity Objects (%) [9]: 5%
Population Membrane Permeable-Phenotype (%) [9]: 0%
Population Mitochondria Different-Phenotype (%) [9]: 4%
Population Mitotic Cells (%) [9]: 25%
Population Normal (%) [9]: 94%
Population Pyknosed Nuclei (%) [9]: 8%
Population Tubulin-Different-Phenotype (%) [9]: 28%
Total Cell Count [9]: 210
Population Apoptotic (%) [10]: 31%
Population Fragmented Nuclei (%) [10]: 29%
Population Healthy Nuclei (%) [10]: 55%
Population Hoechst High Intensity Objects (%) [10]: 6%
Population Membrane Permeable-Phenotype (%) [10]: 1%
Population Mitochondria Different-Phenotype (%) [10]: 1%
Population Mitotic Cells (%) [10]: 68%
Population Normal (%) [10]: 93%
Population Pyknosed Nuclei (%) [10]: 14%
Population Tubulin-Different-Phenotype (%) [10]: 25%
Total Cell Count [10]: 143
Population Apoptotic (%) [11]: 72%
Population Fragmented Nuclei (%) [11]: 20%
Population Healthy Nuclei (%) [11]: 72%
Population Hoechst High Intensity Objects (%) [11]: 2%
Population Membrane Permeable-Phenotype (%) [11]: 0%
Population Mitochondria Different-Phenotype (%) [11]: 14%
Population Mitotic Cells (%) [11]: 27%
Population Normal (%) [11]: 97%
Population Pyknosed Nuclei (%) [11]: 6%
Population Tubulin-Different-Phenotype (%) [11]: 62%
Total Cell Count [11]: 172
Population Apoptotic (%) [12]: 60%
Population Fragmented Nuclei (%) [12]: 39%
Population Healthy Nuclei (%) [12]: 49%
Population Hoechst High Intensity Objects (%) [12]: 5%
Population Membrane Permeable-Phenotype (%) [12]: 1%
Population Mitochondria Different-Phenotype (%) [12]: 8%
Population Mitotic Cells (%) [12]: 40%
Population Normal (%) [12]: 94%
Population Pyknosed Nuclei (%) [12]: 11%
Population Tubulin-Different-Phenotype (%) [12]: 47%
Total Cell Count [12]: 144
